One series addresses D(1A) dopamine receptor (Homo sapiens, UniProt P21728). Description: Displacement of [3H]SCh23390 from dopamine D1 receptor expressed in mouse LTK cells by scintillation counting. The series is classed as cell-based. (In general: Loss of bound radioactivity is the signal in a displacement assay; it reports binding, not function.)
A further series deals with T1, D(4) dopamine receptor (Homo sapiens, UniProt P21917).
T1 sequence (P21917 whole entry): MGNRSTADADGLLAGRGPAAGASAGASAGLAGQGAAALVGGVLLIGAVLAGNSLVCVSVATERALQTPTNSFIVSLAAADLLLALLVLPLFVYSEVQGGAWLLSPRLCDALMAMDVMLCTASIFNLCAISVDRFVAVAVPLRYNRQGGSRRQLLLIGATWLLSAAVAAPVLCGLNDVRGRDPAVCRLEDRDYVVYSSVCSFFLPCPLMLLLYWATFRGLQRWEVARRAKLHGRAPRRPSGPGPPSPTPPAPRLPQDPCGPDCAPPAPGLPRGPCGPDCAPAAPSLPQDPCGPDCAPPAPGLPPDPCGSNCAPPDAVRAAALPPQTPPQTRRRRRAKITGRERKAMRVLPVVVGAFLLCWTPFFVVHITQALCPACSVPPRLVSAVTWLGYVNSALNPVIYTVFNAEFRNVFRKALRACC
Description: Displacement of radioligand from dopamine D4 receptor expressed in mouse LTK cells by scintillation counting. The series is classed as cell-based. In a few lines: (§1)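 Ki came from equilibrium radioligand binding. Bound and free radioligand were separated by rapid filtration, and bound counts were measured by liquid scintillation. Standard error was 10%, and assay-to-assay variability was under twofold.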

The next series has as its target D(2) dopamine receptor (Homo sapiens, UniProt P14416). Description: Displacement of [3H]methylspiperon from dopamine D2 receptor expressed in mouse LTK cells by scintillation counting. The series is classed as cell-based.
The target in a further series is D(1B) dopamine receptor (Homo sapiens, UniProt P21918). Description: Displacement of radioligand from dopamine D5 receptor expressed in mouse LTK cells by scintillation counting. The series is classed as cell-based. In a few lines: as §1
The next series relates to Rattus norvegicus. Description: AUC (0 to 6 hrs) in Sprague-Dawley rat at 10 mg/kg, po. The series is classed as ADME, organism-based, Plasma. Further details: time < 6 hr, dose 10 mg/kg, route oral. Conditions: in vivo. In a few lines:
(§2)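 Two male Sprague–Dawley rats received 10 mg/kg orally under a cassette-accelerated rapid rat protocol. Blood was sampled at several time points, and values came from pooled samples. […] Individual plasma levels were generally within ±25% of the average.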

Series [1] in a line: Tmax in Sprague-Dawley rat at 10 mg/kg, po. The series is classed as ADME, organism-based. The arrangement: dose 10 mg/kg, route oral. The conditions noted are these: in vivo. The method in brief:
as §2

Series [2] in a line: Cmax in Sprague-Dawley rat at 10 mg/kg, po. Conditions: in vivo. Further details: dose 10 mg/kg, route oral. The series is classed as ADME, organism-based. In a few lines: as §2

Sequence of D(1B) dopamine receptor (P21918 whole entry): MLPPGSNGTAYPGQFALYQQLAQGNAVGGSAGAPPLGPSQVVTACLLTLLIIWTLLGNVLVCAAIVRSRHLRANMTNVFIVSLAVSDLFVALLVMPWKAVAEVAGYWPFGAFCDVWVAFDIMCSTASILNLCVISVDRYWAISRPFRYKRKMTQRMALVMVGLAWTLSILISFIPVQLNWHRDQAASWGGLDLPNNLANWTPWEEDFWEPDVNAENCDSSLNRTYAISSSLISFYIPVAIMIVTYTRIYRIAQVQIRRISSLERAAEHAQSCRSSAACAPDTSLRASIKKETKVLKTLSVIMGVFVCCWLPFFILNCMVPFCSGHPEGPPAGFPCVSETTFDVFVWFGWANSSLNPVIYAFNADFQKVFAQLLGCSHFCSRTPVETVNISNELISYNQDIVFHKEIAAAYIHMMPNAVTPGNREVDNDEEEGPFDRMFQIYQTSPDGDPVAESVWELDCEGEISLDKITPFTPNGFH
Sequence of D(1A) dopamine receptor (P21728 whole entry): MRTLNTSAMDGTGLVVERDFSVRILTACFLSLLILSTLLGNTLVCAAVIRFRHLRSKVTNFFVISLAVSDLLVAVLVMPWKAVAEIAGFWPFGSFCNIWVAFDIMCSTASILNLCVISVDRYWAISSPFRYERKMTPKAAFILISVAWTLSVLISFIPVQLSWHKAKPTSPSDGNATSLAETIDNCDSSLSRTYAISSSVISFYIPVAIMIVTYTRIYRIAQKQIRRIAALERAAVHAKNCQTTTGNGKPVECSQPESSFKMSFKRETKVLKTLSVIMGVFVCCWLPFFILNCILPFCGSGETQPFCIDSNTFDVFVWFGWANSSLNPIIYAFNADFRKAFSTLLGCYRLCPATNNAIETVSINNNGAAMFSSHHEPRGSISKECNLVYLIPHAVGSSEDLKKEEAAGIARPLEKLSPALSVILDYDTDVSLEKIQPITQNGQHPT
Sequence of D(2) dopamine receptor (P14416 whole entry): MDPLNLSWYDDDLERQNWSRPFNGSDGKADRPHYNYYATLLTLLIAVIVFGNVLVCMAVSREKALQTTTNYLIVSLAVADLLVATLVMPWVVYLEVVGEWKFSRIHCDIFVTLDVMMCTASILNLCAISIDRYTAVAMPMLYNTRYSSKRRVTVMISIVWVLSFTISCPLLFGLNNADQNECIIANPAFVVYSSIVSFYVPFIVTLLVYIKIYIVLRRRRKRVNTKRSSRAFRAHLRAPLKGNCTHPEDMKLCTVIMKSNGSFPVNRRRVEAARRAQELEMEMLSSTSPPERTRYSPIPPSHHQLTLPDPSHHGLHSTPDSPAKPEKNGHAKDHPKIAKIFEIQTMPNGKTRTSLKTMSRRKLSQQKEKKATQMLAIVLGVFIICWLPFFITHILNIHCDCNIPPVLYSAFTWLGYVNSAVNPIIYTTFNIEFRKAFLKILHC

As a reminder, the Ki is a measure of affinity in units of concentration, obtained from inhibition or displacement. A lower Ki goes with higher affinity. `CN1CCc2cc(Cl)c(O)cc2[C@H]2c3cccc(/C=N/OCc4ccccc4)c3CC[C@@H]21`: the Ki was determined as 0.2 nM at D(1A) dopamine receptor, 8340 nM on D(4) dopamine receptor, 69 nM at D(2) dopamine receptor and 2.5 nM on D(1B) dopamine receptor.

For the compound `CN1CCc2cc(Cl)c(O)cc2[C@H]2c3cccc(-c4cccc(C#N)c4)c3CC[C@@H]21`, the Ki at D(1A) dopamine receptor amounted to 0.6 nM; at D(4) dopamine receptor, 10000 nM; at D(2) dopamine receptor it was 584 nM; at D(1B) dopamine receptor, 3.4 nM.

`CCO/N=C/c1cccc2c1CC[C@H]1[C@H]2c2cc(O)c(Cl)cc2CCN1C`: the Ki at D(1A) dopamine receptor was determined as 1.8 nM; at D(4) dopamine receptor, 5890 nM; on D(2) dopamine receptor, 217 nM; on D(1B) dopamine receptor it was 10 nM.

For the compound `COC(=O)c1cccc2c1CC[C@H]1[C@H]2c2cc(O)c(Cl)cc2CCN1C`, the Ki on D(1A) dopamine receptor was determined as 2.3 nM; at D(4) dopamine receptor, 4830 nM; on D(2) dopamine receptor, 923 nM; on D(1B) dopamine receptor, 3.7 nM.

On D(2) dopamine receptor, `CN1CCc2cc(Cl)c(O)cc2[C@H]2c3cccc(-c4ccccc4)c3CC[C@@H]21` returned an inhibition constant (Ki) of 79 nM. This lies in the double-digit nanomolar range.

For `CN1CCc2cc(Cl)c(O)cc2[C@H]2c3cccc(CO)c3CC[C@@H]21`, the inhibitory constant (Ki) on D(1A) dopamine receptor turned out to be 2 nM; on D(4) dopamine receptor, 6280 nM; on D(2) dopamine receptor it was 1650 nM; at D(1B) dopamine receptor, 7.4 nM.

Take `CN1CCc2cc(Cl)c(O)cc2[C@H]2c3cccc(O)c3CC[C@@H]21`: the results for the Ki on D(4) dopamine receptor, on D(2) dopamine receptor and at D(1B) dopamine receptor were 3990 nM, 440 nM and 1.4 nM, respectively.

For `CO/N=C/c1cccc2c1CC[C@H]1[C@H]2c2cc(O)c(Cl)cc2CCN1C`, the inhibition constant (Ki) on D(1A) dopamine receptor was 4.4 nM; on D(4) dopamine receptor, 7510 nM; at D(2) dopamine receptor, 483 nM; on D(1B) dopamine receptor, 22 nM.

As for `CN1CCc2cc(Cl)c(O)cc2[C@H]2c3cccc(-c4cccc([N+](=O)[O-])c4)c3CC[C@@H]21`, the Ki at D(1A) dopamine receptor was 0.6 nM; at D(4) dopamine receptor it was 10000 nM; on D(2) dopamine receptor, 618 nM; at D(1B) dopamine receptor, 4.7 nM.

With `CN1CCc2cc(Cl)c(O)cc2[C@H]2c3cccc(N4CCCC4=O)c3CC[C@@H]21`, the Ki at D(1A) dopamine receptor was determined as 3.1 nM; on D(4) dopamine receptor it was 10000 nM; at D(2) dopamine receptor it was 1370 nM; at D(1B) dopamine receptor, 26.9 nM.

Broadly, the AUC is the area under the concentration-time curve, a measure of exposure. What is called Tmax is the time from dosing to the highest level. Usually Cmax stands for the peak of the concentration-time curve. As to `CN1CCc2cc(Cl)c(O)cc2[C@H]2c3cccc(-c4ccncc4)c3CC[C@@H]21`, the Ki on D(4) dopamine receptor worked out at 5060 nM; at D(2) dopamine receptor it was 756 nM; at D(1B) dopamine receptor, 10.5 nM. In the series on Rattus norvegicus, this compound returned an exposure (AUC) of 75 µg·h/mL. Further, the time of peak concentration (Tmax) in series [1] was found to be 0.5 h. In series [2], the peak level (Cmax) was 43 ng/mL.

With `COc1ccc(-c2cccc3c2CC[C@H]2[C@H]3c3cc(O)c(Cl)cc3CCN2C)cc1`, the inhibition constant (Ki) on D(1A) dopamine receptor was determined as 0.7 nM; at D(4) dopamine receptor, 10000 nM; at D(2) dopamine receptor, 550 nM; at D(1B) dopamine receptor it was 6.2 nM. In the series on Rattus norvegicus, this compound yielded an area under the curve (AUC) of 76 µg·h/mL. Further, the time to peak (Tmax) in series [1] is 2 h. The Cmax in series [2] is 18 ng/mL.

As to `CN1CCc2cc(Cl)c(O)cc2[C@H]2c3cccc(Br)c3CC[C@@H]21`, the Ki came to 3 nM at D(1A) dopamine receptor, 10000 nM on D(4) dopamine receptor, 1690 nM at D(2) dopamine receptor and 7.5 nM at D(1B) dopamine receptor.

In the case of `CN1CCc2cc(Cl)c(O)cc2[C@H]2c3cccc(/C=N/Oc4ccccc4)c3CC[C@@H]21`, the Ki at D(1A) dopamine receptor came out at 1 nM; on D(4) dopamine receptor, 10000 nM; on D(2) dopamine receptor it was 124 nM; on D(1B) dopamine receptor it was 2.1 nM.

On to `CN1CCc2cc(Cl)c(O)cc2[C@H]2c3cccc(C(=O)O)c3CC[C@@H]21`, for which the results for the Ki at D(1A) dopamine receptor and on D(2) dopamine receptor were 38 nM and 420 nM, respectively.

`CN1CCc2cc(Cl)c(O)cc2[C@H]2c3cccc(C=O)c3CC[C@@H]21`: the inhibition constant Ki on D(1A) dopamine receptor amounted to 2.6 nM; at D(4) dopamine receptor, 5970 nM; at D(2) dopamine receptor, 1370 nM; at D(1B) dopamine receptor it was 3.3 nM.

Regarding `CN(C)c1ccc(-c2cccc3c2CC[C@H]2[C@H]3c3cc(O)c(Cl)cc3CCN2C)cc1`, the figures for the Ki on D(1A) dopamine receptor and on D(2) dopamine receptor were 0.7 nM and 12 nM, respectively.

Take `CN1CCc2cc(Cl)c(O)cc2[C@H]2c3cccc(-c4cccs4)c3CC[C@@H]21`: the Ki on D(4) dopamine receptor worked out at 10000 nM; on D(2) dopamine receptor, 93 nM; at D(1B) dopamine receptor, 1.9 nM. In the series on Rattus norvegicus, this compound returned an AUC of 353 µg·h/mL. Further, the Tmax in series [1] turned out to be 2 h. The compound further showed a maximum concentration (Cmax) in series [2] of 90 ng/mL.

For the compound `CN1CCc2cc(Cl)c(O)cc2[C@H]2c3cccc(-c4cccc(OC(F)(F)F)c4)c3CC[C@H]21`, the inhibitory constant (Ki) at D(1A) dopamine receptor was 2.3 nM; at D(2) dopamine receptor, 1610 nM.

As to `CN1CCc2cc(Cl)c(O)cc2[C@H]2c3cccc(-c4ccc5[nH]ccc5c4)c3CC[C@@H]21`, the Ki on D(1A) dopamine receptor was determined as 0.6 nM; at D(2) dopamine receptor it was 51 nM.

On to `CN1CCc2cc(Cl)c(O)cc2[C@H]2c3cccc(/C=N/O)c3CC[C@@H]21`, for which the Ki came to 1.6 nM at D(1A) dopamine receptor, 4370 nM at D(4) dopamine receptor, 882 nM on D(2) dopamine receptor and 3.3 nM on D(1B) dopamine receptor.

Regarding `CN1CCc2cc(Cl)c(O)cc2[C@H]2c3cccc(-c4cc(F)cc(F)c4)c3CC[C@@H]21`, the results for the inhibitory constant (Ki) at D(1A) dopamine receptor and at D(2) dopamine receptor were 0.9 nM and 312 nM, respectively.

Consider `CN1CCc2cc(Cl)c(O)cc2[C@H]2c3cccc(C#N)c3CC[C@@H]21`, for which the Ki on D(1A) dopamine receptor came to 2.8 nM; at D(4) dopamine receptor it was 10000 nM; on D(2) dopamine receptor, 1330 nM; on D(1B) dopamine receptor, 89 nM.

For `CN1CCc2cc(Cl)c(O)cc2[C@H]2c3cccc(-c4cccc(F)c4)c3CC[C@@H]21`, the results for the Ki at D(1A) dopamine receptor and on D(2) dopamine receptor were 0.4 nM and 223 nM, respectively.

In the case of `CN1CCc2cc(Cl)c(O)cc2[C@H]2c3cccc(-c4ccc(CO)cc4)c3CC[C@@H]21`, the results for the inhibition constant Ki at D(1A) dopamine receptor and at D(2) dopamine receptor were 0.7 nM and 89 nM, respectively.

Take `CN1CCc2cc(Cl)c(O)cc2[C@H]2c3ccccc3CC[C@@H]21` [ECOPIPAM]: the Ki at D(4) dopamine receptor came out at 5520 nM; on D(1B) dopamine receptor it was 2 nM. In the series with Rattus norvegicus, this compound registered an AUC of 156 µg·h/mL.
